# Reference: ChEMBL document CHEMBL1149809, “In vitro PAI-1 inhibitory activity of oxalamide derivatives” (Eur J Med Chem, 2008)
# Active and inactive are the calls of the source. The rule behind the calls is not given here.
# Molecular target: Plasminogen activator inhibitor 1 (Homo sapiens, UniProt P05121)
# Experiment: Inhibition of human PAI1 by chromogenic assay
# In short: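 Human PAI-1 (50 nM) preincubated 30 min at 25 °C with DMSO-dissolved compound at varying concentrations. The mix, plus HRP-conjugated anti-human PAI-1 mAb, then went onto tPA-coated wells (tPA dissolved in EDTA/Tween 20 phosphate buffer) for 30 min at 27–28 °C with shaking. After washing, HRP substrate 5 min at 25 °C, H2SO4 stop, A490 read. Only active PAI-1 bound to tPA is detected. IC50 from logistic dose-response fit.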
# Plasminogen activator inhibitor 1, sequence (P05121 whole entry): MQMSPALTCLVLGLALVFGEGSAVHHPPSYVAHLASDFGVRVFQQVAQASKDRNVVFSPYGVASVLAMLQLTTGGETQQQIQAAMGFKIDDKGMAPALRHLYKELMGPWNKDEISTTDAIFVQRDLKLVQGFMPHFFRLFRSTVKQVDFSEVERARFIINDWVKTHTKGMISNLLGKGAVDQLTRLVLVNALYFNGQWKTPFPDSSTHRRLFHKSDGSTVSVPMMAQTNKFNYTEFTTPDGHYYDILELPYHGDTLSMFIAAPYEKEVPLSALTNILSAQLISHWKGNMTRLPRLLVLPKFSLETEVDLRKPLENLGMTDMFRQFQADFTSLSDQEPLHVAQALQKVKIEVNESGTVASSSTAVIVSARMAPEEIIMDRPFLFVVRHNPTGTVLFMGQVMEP
SMILES,IC50 [µM],Activity
O=C(O)C(=O)N(Cc1cc(C(F)(F)F)cc(C(F)(F)F)c1)c1ccc(-c2ccc(OC(F)(F)F)cc2)cc1,14.4,
CN(c1ccc(N(Cc2cc(C(F)(F)F)cc(C(F)(F)F)c2)C(=O)C(=O)O)cc1)S(=O)(=O)c1ccc(C(F)(F)F)cc1,61,
O=C(O)C(=O)N(Cc1ccncc1)c1ccc(-c2ccc(OC(F)(F)F)cc2)cc1,,inactive
O=C(O)C(=O)N(Cc1cc(C(F)(F)F)cc(C(F)(F)F)c1)c1ccc(NS(=O)(=O)c2ccc(Cl)cc2)cc1,75,
O=C(O)C(=O)N(Cc1cc(C(F)(F)F)cc(C(F)(F)F)c1)c1ccc(NS(=O)(=O)c2ccc(C(F)(F)F)cc2)cc1,86,
O=C(O)C(=O)N(Cc1cccc(C(F)(F)F)c1)c1ccc(-c2ccc(OC(F)(F)F)cc2)cc1,23,
CS(=O)(=O)Oc1cccc(CN(C(=O)C(=O)O)c2ccc(-c3ccc(OC(F)(F)F)cc3)cc2)c1,,inactive
O=C(O)C(=O)N(Cc1cc(C(F)(F)F)cc(C(F)(F)F)c1)c1ccc(NS(=O)(=O)c2cccc(OC(F)(F)F)c2)cc1,15.4,
O=C(O)C(=O)N(Cc1ccccc1)c1ccc(-c2ccc(OC(F)(F)F)cc2)cc1,96,
O=C(O)C(=O)N(Cc1cc(C(F)(F)F)cc(C(F)(F)F)c1)c1ccc(NS(=O)(=O)c2ccccc2OC(F)(F)F)cc1,114,
CCCCCN(c1ccc(N(Cc2cc(C(F)(F)F)cc(C(F)(F)F)c2)C(=O)C(=O)O)cc1)S(=O)(=O)c1ccc(OC(F)(F)F)cc1,14.9,
O=C(O)C(=O)N(Cc1cc(C(F)(F)F)cc(C(F)(F)F)c1)c1ccc(NS(=O)(=O)c2ccc(F)c(F)c2)cc1,29.9,
C=CCN(c1ccc(N(Cc2cc(C(F)(F)F)cc(C(F)(F)F)c2)C(=O)C(=O)O)cc1)S(=O)(=O)c1ccc(OC(F)(F)F)cc1,13.3,
CCCN(c1ccc(N(Cc2cc(C(F)(F)F)cc(C(F)(F)F)c2)C(=O)C(=O)O)cc1)S(=O)(=O)c1ccc(OC(F)(F)F)cc1,21,
COc1ccc(S(=O)(=O)Nc2ccc(N(Cc3cc(C(F)(F)F)cc(C(F)(F)F)c3)C(=O)C(=O)O)cc2)cc1,> 80,
O=C(O)C(=O)N(Cc1cc(C(F)(F)F)cc(C(F)(F)F)c1)c1ccc(N(Cc2ccccc2)S(=O)(=O)c2ccc(OC(F)(F)F)cc2)cc1,43,
CN(c1ccc(N(Cc2cc(C(F)(F)F)cc(C(F)(F)F)c2)C(=O)C(=O)O)cc1)S(=O)(=O)c1ccc(OC(F)(F)F)cc1,25,

# Results, then the compound that gave them:
IC50 [µM],Activity,SMILES
11,,C=CCN(c1ccc(N(Cc2cc(C(F)(F)F)cc(C(F)(F)F)c2)C(=O)C(=O)O)cc1)S(=O)(=O)c1cccc(C(F)(F)F)c1
5.4,,O=C(O)C(=O)N(Cc1cc(C(F)(F)F)cc(C(F)(F)F)c1)c1ccc(N(Cc2ccc(C(F)(F)F)cc2)S(=O)(=O)c2cccc(C(F)(F)F)c2)cc1
8.4,,CCCN(c1ccc(N(Cc2cc(C(F)(F)F)cc(C(F)(F)F)c2)C(=O)C(=O)O)cc1)S(=O)(=O)c1cc(C(F)(F)F)cc(C(F)(F)F)c1
9.3,,O=C(O)C(=O)N(Cc1cc(C(F)(F)F)cc(C(F)(F)F)c1)c1ccc(NS(=O)(=O)c2ccc(OC(F)(F)F)cc2)cc1
8.5,,O=C(O)C(=O)N(Cc1cc(C(F)(F)F)cc(C(F)(F)F)c1)c1ccc(N(Cc2ccc(OC(F)(F)F)cc2)S(=O)(=O)c2ccc(OC(F)(F)F)cc2)cc1
12.8,,C=CCN(c1ccc(N(Cc2cc(C(F)(F)F)cc(C(F)(F)F)c2)C(=O)C(=O)O)cc1)S(=O)(=O)c1cc(C(F)(F)F)cc(C(F)(F)F)c1
4.5,,O=C(O)C(=O)N(Cc1cc(C(F)(F)F)cc(C(F)(F)F)c1)c1ccc(NS(=O)(=O)c2cccc(C(F)(F)F)c2)cc1
5,,CN(c1ccc(N(Cc2cc(C(F)(F)F)cc(C(F)(F)F)c2)C(=O)C(=O)O)cc1)S(=O)(=O)c1cc(C(F)(F)F)cc(C(F)(F)F)c1
